{"data": "Measurements gathered from unrelated publications", "target": "Mitogen-activated protein kinase kinase kinase 6 (MAP3K6, Homo sapiens, UniProt O95382)", "Sequence (O95382 1-1288, as in one of the studies)": "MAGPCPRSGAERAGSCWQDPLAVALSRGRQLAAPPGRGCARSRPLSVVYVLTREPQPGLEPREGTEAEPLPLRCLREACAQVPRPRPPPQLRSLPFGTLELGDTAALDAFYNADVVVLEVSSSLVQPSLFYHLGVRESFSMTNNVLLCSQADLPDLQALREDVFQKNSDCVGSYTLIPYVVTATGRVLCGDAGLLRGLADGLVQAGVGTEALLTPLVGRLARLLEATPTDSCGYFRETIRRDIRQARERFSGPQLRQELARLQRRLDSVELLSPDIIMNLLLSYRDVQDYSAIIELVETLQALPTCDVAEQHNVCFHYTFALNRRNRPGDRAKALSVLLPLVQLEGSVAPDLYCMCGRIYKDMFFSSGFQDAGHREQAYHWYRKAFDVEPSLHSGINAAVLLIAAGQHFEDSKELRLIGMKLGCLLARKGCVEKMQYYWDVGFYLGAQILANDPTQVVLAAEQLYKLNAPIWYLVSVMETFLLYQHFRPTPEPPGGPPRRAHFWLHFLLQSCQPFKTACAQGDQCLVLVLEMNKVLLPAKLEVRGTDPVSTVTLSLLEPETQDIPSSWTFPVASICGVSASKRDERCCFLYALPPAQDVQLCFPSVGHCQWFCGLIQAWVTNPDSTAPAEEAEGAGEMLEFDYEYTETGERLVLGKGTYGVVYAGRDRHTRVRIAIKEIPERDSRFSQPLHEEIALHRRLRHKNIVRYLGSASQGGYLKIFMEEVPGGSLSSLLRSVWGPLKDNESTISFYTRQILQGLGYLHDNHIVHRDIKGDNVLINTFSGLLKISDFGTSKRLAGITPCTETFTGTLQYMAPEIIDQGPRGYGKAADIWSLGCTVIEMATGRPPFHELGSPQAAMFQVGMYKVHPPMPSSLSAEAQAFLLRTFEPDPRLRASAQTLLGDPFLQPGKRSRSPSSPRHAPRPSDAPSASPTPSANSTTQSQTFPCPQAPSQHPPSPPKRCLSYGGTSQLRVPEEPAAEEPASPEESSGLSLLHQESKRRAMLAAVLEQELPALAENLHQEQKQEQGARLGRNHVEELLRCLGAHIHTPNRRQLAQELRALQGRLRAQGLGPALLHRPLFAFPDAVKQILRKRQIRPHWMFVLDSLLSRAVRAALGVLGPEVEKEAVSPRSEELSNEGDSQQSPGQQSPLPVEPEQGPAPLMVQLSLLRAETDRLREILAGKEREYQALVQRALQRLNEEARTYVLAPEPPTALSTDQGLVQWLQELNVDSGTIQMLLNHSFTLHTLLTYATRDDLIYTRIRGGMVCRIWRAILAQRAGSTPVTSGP"}
{"Structure (SMILES)": "c1cnn2ncc(-c3ccnc(N4CCC45COC5)n3)c2c1", "test": "binding", "setting": "1 µM", "remaining binding": "61%"}
{"Structure (SMILES)": "N#CC1(c2ccccn2)CCN(Cc2cc(C(=O)N3CCCC3)c(=O)n3ccccc23)CC1", "test": "cell-free assay, competition with immobilised ligand", "setting": "1 µM", "remaining binding": "100%"}
{"Structure (SMILES)": "C[C@H]1CCN(c2nccc(-c3cnn4ncccc34)n2)C1", "test": "binding", "setting": "1 µM", "remaining binding": "57%"}
{"Structure (SMILES)": "CCN1CCN(Cc2ccc(C(=O)Nc3ccc(C)c(Oc4ccc5c(c4)CC(=O)N5)c3)cc2C(F)(F)F)CC1", "test": "binding, competition with immobilised ligand", "setting": "1 µM", "remaining binding": "100%"}
{"Structure (SMILES)": "CNC(=O)[C@@H]1CC[C@@H](n2c(-c3ccc4cnccc4c3)nc3ccc(C(=O)NCc4cccc(C(N)=O)c4)cc32)C1", "test": "binding, competition with immobilised ligand", "setting": "1 µM", "remaining binding": "100%"}
{"Structure (SMILES)": "O=C(c1ccc(Nc2nccc(-c3cc4ccccc4s3)n2)cc1)N1CCC(N2CCCC2)CC1", "test": "binding, competition with immobilised ligand", "setting": "1 µM", "remaining binding": "91%"}
{"Structure (SMILES)": "c1cncc(-c2cccc(Nc3nccc(NC4CCCCC4)n3)c2)c1", "test": "binding, competition with immobilised ligand", "setting": "10 µM", "remaining binding": "100%"}
{"Structure (SMILES)": "O=C(NCCCN1CCOCC1)c1ccc(Nc2ncc(Cl)c(-c3ccc(Cl)s3)n2)cc1", "test": "binding, competition with immobilised ligand", "setting": "1 µM", "remaining binding": "83%"}
{"Structure (SMILES)": "CN(CCCC(F)(F)F)c1nccc(-c2cnn3ncccc23)n1", "test": "binding", "setting": "1 µM", "remaining binding": "100%"}
{"Structure (SMILES)": "Cc1cc(C)c(-n2ccn3nc(-c4cccnc4)cc23)cc1NC(=O)c1cc(C#N)cc(S(F)(F)(F)(F)F)c1", "test": "cell-free assay, competition with immobilised ligand", "setting": "0.1 µM", "remaining binding": "100%"}
{"Structure (SMILES)": "F[C@@H]1CCN(c2nccc(-c3cnn4ncccc34)n2)C1", "test": "binding", "setting": "1 µM", "remaining binding": "76%"}
{"Structure (SMILES)": "C=CC(=O)N1CCC(C(=O)NCC(=O)N2CCN(c3nc(-c4cnc(N)nc4C(F)F)nc(N4CCOCC4)n3)CC2)CC1", "test": "binding, competition with immobilised ligand", "setting": "1 µM", "remaining binding": "100%"}
{"Structure (SMILES)": "COc1ccc2cc(OCC3(C(=O)O)CN(C(=O)c4ccc(F)cc4)C3)ccc2c1", "test": "cell-free assay, competition with immobilised ligand", "setting": "1 µM", "remaining binding": "95%"}
{"Structure (SMILES)": "N[C@H]1CCN(c2nccc(-c3cnn4ncccc34)n2)C1", "test": "binding", "setting": "1 µM", "remaining binding": "82%"}
{"Structure (SMILES)": "C[C@@H](c1ccc(-n2cnc3c(N)ncnc32)cc1)N1CCc2nn(C)c(Cc3ccccc3)c2C1=O", "test": "binding, competition with immobilised ligand", "setting": "0.1 µM", "remaining binding": "67%"}
{"Structure (SMILES)": "CCOCCn1cc(C(=O)Nc2ccc(-n3nc(-c4cccnc4)cc3C(F)(F)F)cn2)ccc1=O", "test": "cell-free assay, competition with immobilised ligand", "setting": "1 µM", "remaining binding": "86%"}
{"Structure (SMILES)": "CN(c1nccc(-c2cnn3ncccc23)n1)C1CC1", "test": "binding", "setting": "1 µM", "remaining binding": "100%"}
{"Structure (SMILES)": "CCCOc1ccc([C@@H]2[C@@H](C(=O)O)[C@H](c3ccc4c(c3)OCO4)CN2CC(=O)Nc2c(CC)cccc2CC)cc1", "test": "cell-free assay, competition with immobilised ligand", "setting": "1 µM", "remaining binding": "77%"}
{"Structure (SMILES)": "O=C(Nc1c[nH]nc1C(=O)NC1CCNCC1)c1cc(F)cc(F)c1", "test": "binding, competition with immobilised ligand", "setting": "1 µM", "remaining binding": "84%"}
{"Structure (SMILES)": "Cc1cnc(Nc2ccc(C(=O)N3CCC(N4CCCC4)CC3)cc2)nc1-c1cc2ccccc2s1", "test": "binding, competition with immobilised ligand", "setting": "1 µM", "remaining binding": "100%"}
{"Structure (SMILES)": "CN(C)c1ncc(F)c(-c2cnn3ncccc23)n1", "test": "binding", "setting": "1 µM", "remaining binding": "97%"}
{"Structure (SMILES)": "CS(=O)(=O)N1CCCC(NC(=O)[C@H](CCC2CCCCC2)NC(=O)c2ccc(CNC(=O)c3cnc4ccccn34)cc2)C1 (stereo partly shown)", "test": "cell-free assay, competition with immobilised ligand", "setting": "0.1 µM", "remaining binding": "100%"}
